This note sets out measurements from ChEMBL document CHEMBL1146180, “Synthesis and evaluation of [18F] labeled pyrimidine nucleosides for positron emission tomography imaging of herpes simplex virus 1 thymidine kinase gene expression” (J Med Chem, 2006).

The test system of data set [1] is RG2. The experiment in a line: Uptake in HSV1 thymidine kinase expressing rat RG2TK+ cells. It is filed as ADME, cell-based. An outline of the steps:
(§1)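 Paired time-course uptake over 120 min in HSV1-tk transduced RG2TK+ and wild-type RG2 cells. Medium held 18F tracer (10 kBq/mL) with [3H]TdR (3.7 kBq/mL) and [14C]FIAU (0.37 kBq/mL) as references. 18F gamma-counted at once, 3H/14C by liquid scintillation 24-36 h later. Net accumulation rate, (mL medium/min)/g cells, taken from slope of (dpm/g cells)/(dpm/mL medium) vs time and normalized to TdR.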

The subject of data set [2] is RG2. The experiment in a line: Uptake in rat RG2 cells. In kind it is ADME, cell-based. An outline of the steps:
as §1

Data set [3] in a line: Partition coefficient, log P at pH 7.4. In kind it is physicochemical. To be noted: octanol/water. A digest of the protocol: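 Octanol/PBS shake-flask: 20 µL radiolabeled tracer in saline added to 0.5 mL each 1-octanol and PBS (pH 6.4, 7.0, 7.4, 8.4); vortexed 1 min, centrifuged 5 min; 20 µL of each layer weighed and 18F gamma-counted (400-550 keV). log P = log10(counts per g octanol / counts per g water).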

Data set [4] deals with RG2. The experiment in a line: Ratio of uptake in rat RG2TK+ cells to RG2 cells. In kind it is ADME, cell-based. A digest of the protocol:
as §1

By logD is commonly meant the decadic logarithm of the distribution of all forms, ionised or not, between an organic phase and buffer at a given pH. Read a high logD as a more lipophilic compound. As for `O=c1[nH]c(=O)n([C@@H]2O[C@H](CO)[C@@H](O)[C@@H]2[18F])cc1/C=C/Br`, the Drug uptake in the data set with RG2 [1] was 35 µL/min/mg; with RG2 [2] it was -1 µL/min/mg. Also, the logD in data set [3] amounted to 1.02.
`Nc1nc(O)c2ncn(COC(CO)C[18F])c2n1` (stereo not drawn): the figures for the Drug uptake in the data set on RG2 [1] and in the data set with RG2 [2] were 7.7 µL/min/mg and 0.4 µL/min/mg, respectively. Besides, the Ratio in the data set on RG2 [4] is recorded as 19.
For the molecule `O=c1[nH]c(=O)n([C@@H]2O[C@H](CO)[C@@H](O)[C@@H]2[18F])cc1C(F)(F)F`, the Drug uptake in the data set with RG2 [1] was found to be 51 µL/min/mg; with RG2 [2], 4 µL/min/mg. Moreover, the Ratio in the data set with RG2 [4] was 13. In data set [3], this molecule gave a logD of 0.03.
Consider `O=c1[nH]c(=O)n([C@@H]2O[C@H](CO)[C@@H](O)[C@@H]2F)cc1CC[18F]`, for which the Drug uptake with RG2 [1] was found to be 290 µL/min/mg; in the data set on RG2 [2], 0.53 µL/min/mg. In addition, the Ratio in the data set with RG2 [4] was 550.
On to `O=c1[nH][14c](=O)n([C@@H]2O[C@H](CO)[C@@H](O)[C@@H]2F)cc1I`, for which the results for the Drug uptake with RG2 [1] and in the data set with RG2 [2] were 274 µL/min/mg and 48 µL/min/mg, respectively. In the data set on RG2 [4], the Ratio is recorded as 5.7. This molecule also showed a logD in data set [3] of -0.1.
As for `CCCc1cn([C@@H]2O[C@H](CO)[C@@H](O)[C@@H]2[18F])c(=O)[nH]c1=O`, the Drug uptake in the data set with RG2 [1] was 14 µL/min/mg; in the data set with RG2 [2], -1 µL/min/mg. The same molecule showed a logD in data set [3] of 0.5.
As to `Nc1nc(=O)c2ncn(CCC(CO)C[18F])c2[nH]1` (stereo not drawn), the figures for the Drug uptake in the data set on RG2 [1] and with RG2 [2] were 22 µL/min/mg and 3.2 µL/min/mg, respectively. Moreover, the Ratio with RG2 [4] came out at 6.9.
